Measurements: publication PMC10165662 (Bioorganic & medicinal chemistry letters, 2023)
“Also recorded” adds a separate entry of the source. Peptide text beside a SMILES is read from it. * marks the point of attachment. AMC = Cc1cc(=O)oc2cc(N*)ccc12

Molecular target: 20S proteasome (sCP), β5 subunit (Homo sapiens, UniProt P28074)
Assay type: biochemical
Conditions: Figures 2C and 4B
Summary of the method: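 Purified human constitutive 20S proteasome (5 nM) incubated with LLVY-conjugated test substrate (10 μM in aminocoumarin time course) up to 4 h at 37 °C. Free LLVY [M+H] EIC quantified by single-quadrupole LC-MS against a purified LLVY standard curve (20–1250 pmol; LOQ 20 pmol), giving % cleaved. Reference fluorogenic substrates included each replicate; triplicates; one-way ANOVA.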

For `Cc1cc(=O)oc2cc(NC(=O)[C@H](Cc3ccc(O)cc3)NC(=O)[C@@H](NC(=O)[C@H](CC(C)C)NC(=O)[C@@H](N)CC(C)C)C(C)C)ccc12` [LLVY-AMC] (H-LLVY-{AMC}), the “Rate of hydrolysis by the sCP in time-dependent MS analysis (in words)” value was “hydrolyzed by the sCP faster than TAS-1; also recorded: faster rate than the molecule with 6-aminocoumarin”.
